From ChEMBL document CHEMBL4406821, “Novel dual inhibitors targeting CDK4 and VEGFR2 synergistically suppressed cancer progression and angiogenesis” (Eur J Med Chem, 2019) come the findings set out here.

The subject of data set [1] is HeLa. Briefly: Antiproliferative activity against human HeLa cells assessed as reduction in cell viability at 80 nM incubated for 48 hrs by EdU staining based laser scanning confocal microscopy. The class given is functional. An outline of the steps: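 Cells, 5×10^4, were seeded in 24-well plates and treated for 48 h. They were then labeled using an EdU Apollo 488 imaging kit with Hoechst 33342 nuclear stain and imaged by laser scanning confocal microscopy. Percent EdU-positive cells = EdU-positive/Hoechst-stained × 100%.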

Data set [2] deals with SiHa. Briefly: Inhibition of colony formation in human SiHa cells at 80 nM incubated for 5 days by crystal violet staining based light microscopy. The class given is functional, cell-based. An outline of the steps: (§1)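 4 × 10^3 cells per well were cultured with graded concentrations for 5 days. Cells were then fixed with 20% methanol, stained with 0.5% crystal violet and photographed by light microscopy.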

For data set [3], the system named is HeLa. Kind of data set: Inhibition of colony formation in human HeLa cells at 80 nM incubated for 5 days by crystal violet staining based light microscopy. The class given is functional, cell-based. An outline of the steps: as §1
Data set [4] has as its target Vascular endothelial growth factor receptor 2 (Homo sapiens, UniProt P35968). The following applies: HUVEC, 40 nM.
Data set [5] concerns SiHa. Kind of data set: Inhibition of colony formation in human SiHa cells at 40 to 80 nM incubated for 5 days by crystal violet staining based light microscopy. The class given is functional, cell-based. Put shortly: as §1
For data set [6], the target named is Serine/threonine-protein kinase mTOR (Homo sapiens) (UniProt P42345). Briefly: Inhibition of recombinant human full length mTOR at 1 uM using as peptide substrate incubated for 40 mins in presence of [gamma-33P]-ATP by scintillation counting method relative to control. Put shortly:
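Single-point inhibition at 1 uM measured in a commercial kinase profiling panel (KinaseProfiler); each value is the mean of two independent experiments.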

Data set [7] addresses Serine/threonine-protein kinase WNK1 (Homo sapiens) (UniProt Q9H4A3). Briefly: Inhibition of recombinant human WNK1 (1 to 491 residues) at 1 uM using myelin basic protein as substrate incubated for 40 mins in presence of [gamma-33P]-ATP by scintillation counting method relative to control. Put shortly:
(§2)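 Tested at a single 1 uM in an outsourced commercial kinase-profiling panel, read as percent inhibition. Each value is the mean of two independent experiments.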

A short description of data set [8]: Toxicity in BALB/c mouse assessed as effect on blood parameter by measuring hematocrit at 40 mg/kg, po administered once two days for 4 times by hematology analyzer. The following applies: in vivo.
Data set [9] deals with RAC-beta serine/threonine-protein kinase (Homo sapiens) (UniProt P31751). Briefly: Inhibition of recombinant human PKBbeta (120 to end residues) at 1 uM using GRPRTSSFAEGKK as substrate incubated for 40 mins in presence of [gamma-33P]-ATP by scintillation counting method relative to control. Put shortly:
as §2

In data set [10] the target is DNA-dependent protein kinase catalytic subunit (Homo sapiens) (UniProt P78527). Kind of data set: Inhibition of recombinant human full length DNA-PK at 1 uM using GST-cMyc-p53 as substrate incubated for 40 mins in presence of [gamma-33P]-ATP by scintillation counting method relative to control.
For data set [11], the target named is G protein-coupled receptor kinase 6 (Homo sapiens) (UniProt P43250). Briefly: Inhibition of recombinant human full length GRK6 at 1 uM using casein as substrate incubated for 40 mins in presence of [gamma-33P]-ATP by scintillation counting method relative to control. Put shortly: as §2
Sequence of G protein-coupled receptor kinase 6 (Homo sapiens) (P43250 whole entry, looked up, the tested form may be a part): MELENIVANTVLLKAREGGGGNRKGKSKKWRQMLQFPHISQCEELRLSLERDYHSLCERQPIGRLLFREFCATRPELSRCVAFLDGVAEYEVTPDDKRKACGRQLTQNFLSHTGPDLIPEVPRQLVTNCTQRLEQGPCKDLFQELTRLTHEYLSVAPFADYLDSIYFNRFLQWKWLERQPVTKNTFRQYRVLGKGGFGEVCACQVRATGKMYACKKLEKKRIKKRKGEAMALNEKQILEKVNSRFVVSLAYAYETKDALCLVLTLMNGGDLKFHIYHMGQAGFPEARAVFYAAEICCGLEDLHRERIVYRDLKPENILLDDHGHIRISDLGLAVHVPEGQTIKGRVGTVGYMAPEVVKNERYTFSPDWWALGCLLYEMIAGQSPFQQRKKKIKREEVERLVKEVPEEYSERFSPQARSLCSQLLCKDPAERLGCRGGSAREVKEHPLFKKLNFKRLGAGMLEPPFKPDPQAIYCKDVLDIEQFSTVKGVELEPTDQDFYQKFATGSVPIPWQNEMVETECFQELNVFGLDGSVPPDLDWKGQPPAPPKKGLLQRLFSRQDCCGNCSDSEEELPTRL
Data set [12] deals with Serine/threonine-protein kinase TAO1 (Homo sapiens) (UniProt Q7L7X3). Briefly: Inhibition of recombinant human TAO1 (1 to 327 residues) at 1 uM using myelin basic protein as substrate incubated for 40 mins in presence of [gamma-33P]-ATP by scintillation counting method relative to control.
The test system of data set [13] is Fibroblast growth factor receptor 2 (Homo sapiens), P21802 [N549H]. Briefly: Inhibition of recombinant human FGFR2 N549H mutant (456 to 770 residues) at 1 uM using GGEEEEYFELVKKKK as substrate incubated for 40 mins in presence of [gamma-33P]-ATP by scintillation counting method relative to control.
The target of data set [14] is Dual specificity mitogen-activated protein kinase kinase 2 (Homo sapiens) (UniProt P36507). Kind of data set: Inhibition of recombinant human full length MEK2 at 1 uM using MBP as substrate incubated for 40 mins in presence of [gamma-33P]-ATP by scintillation counting method relative to control.
Sequence of Dual specificity mitogen-activated protein kinase kinase 2 (Homo sapiens) (P36507 whole entry): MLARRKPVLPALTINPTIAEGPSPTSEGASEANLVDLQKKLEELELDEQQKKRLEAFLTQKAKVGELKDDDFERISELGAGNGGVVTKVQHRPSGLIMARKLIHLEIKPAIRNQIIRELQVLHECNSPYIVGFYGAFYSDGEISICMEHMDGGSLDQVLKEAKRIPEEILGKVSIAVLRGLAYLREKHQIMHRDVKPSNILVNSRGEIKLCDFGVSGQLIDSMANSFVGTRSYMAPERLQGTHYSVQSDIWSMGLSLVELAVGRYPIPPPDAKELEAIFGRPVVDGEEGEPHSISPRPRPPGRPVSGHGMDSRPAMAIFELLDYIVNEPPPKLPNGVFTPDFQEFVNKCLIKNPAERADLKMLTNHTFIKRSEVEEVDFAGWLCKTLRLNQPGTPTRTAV
Data set [15] can be described thus: Toxicity in BALB/c mouse assessed as effect on blood parameter by measuring hemoglobin content at 40 mg/kg, po administered once two days for 4 times by hematology analyzer. The following applies: in vivo.
Data set [16] in a line: Toxicity in NOD/SCID BALB/c mouse xenografted with human SiHa cells assessed as effect on blood parameter by measuring RDW at 40 mg/kg, po administered once two days for 4 times by hematology analyzer. The class given is organism-based. To be noted: in vivo. In general terms: Xenograft models place foreign cells or tissue in a host animal.
The target of data set [17] is cGMP-dependent protein kinase 1 (Homo sapiens) (UniProt Q13976). Briefly: Inhibition of recombinant human full length PKG1beta at 1 uM using RRRLSFAEPG as substrate incubated for 40 mins in presence of [gamma-33P]-ATP by scintillation counting method relative to control.
Sequence of cGMP-dependent protein kinase 1 (Homo sapiens) (Q13976 whole entry): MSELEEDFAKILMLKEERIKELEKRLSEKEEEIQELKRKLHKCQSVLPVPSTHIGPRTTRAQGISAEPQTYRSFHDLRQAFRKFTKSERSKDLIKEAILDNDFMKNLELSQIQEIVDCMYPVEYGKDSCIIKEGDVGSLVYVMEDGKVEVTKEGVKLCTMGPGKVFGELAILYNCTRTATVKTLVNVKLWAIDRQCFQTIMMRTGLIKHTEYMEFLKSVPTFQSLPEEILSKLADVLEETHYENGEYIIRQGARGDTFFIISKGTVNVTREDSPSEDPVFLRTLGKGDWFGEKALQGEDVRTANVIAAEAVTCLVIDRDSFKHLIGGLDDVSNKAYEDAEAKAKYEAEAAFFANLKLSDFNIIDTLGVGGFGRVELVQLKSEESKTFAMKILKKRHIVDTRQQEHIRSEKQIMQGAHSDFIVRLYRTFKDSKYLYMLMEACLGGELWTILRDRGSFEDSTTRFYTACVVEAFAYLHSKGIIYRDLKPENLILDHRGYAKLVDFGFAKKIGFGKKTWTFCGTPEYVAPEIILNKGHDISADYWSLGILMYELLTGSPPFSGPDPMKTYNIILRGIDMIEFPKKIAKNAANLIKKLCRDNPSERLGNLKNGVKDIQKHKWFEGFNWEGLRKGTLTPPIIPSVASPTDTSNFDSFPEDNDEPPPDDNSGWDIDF
The target in data set [18] is Mitogen-activated protein kinase kinase kinase 11 (Homo sapiens) (UniProt Q16584). Kind of data set: Inhibition of recombinant human MLK3 at 1 uM incubated for 40 mins in presence of [gamma-33P]-ATP by scintillation counting method relative to control.
Data set [19] in a line: Toxicity in BALB/c mouse assessed as effect on blood parameter by measuring RBC content at 40 mg/kg, po administered once two days for 4 times by hematology analyzer. To be noted: in vivo.
Data set [20] has as its system Proto-oncogene tyrosine-protein kinase receptor Ret (Homo sapiens), P07949 [V804M]. Briefly: Inhibition of recombinant human RET V804M mutant (658 to end residues) at 1 uM using KKKVSRSGLYRSPSMPENLNRPR as substrate incubated for 40 mins in presence of [gamma-33P]-ATP by scintillation counting method relative to control.
The target of data set [21] is Ephrin type-A receptor 8 (Homo sapiens) (UniProt P29322). Briefly: Inhibition of recombinant human EPhA8 (615 to 911 residues) at 1 uM using KTFCGTPEYLAPEVRREPRILSEEEQEMFRDFDYIADWC as substrate incubated for 40 mins in presence of [gamma-33P]-ATP by scintillation counting method relative to control.
For data set [22], the target named is Serine/threonine-protein kinase Nek6 (Homo sapiens) (UniProt Q9HC98). Briefly: Inhibition of recombinant human NEK6 (2 to end residues) at 1 uM using FLAKSFGSPNRAYKK as substrate incubated for 40 mins in presence of [gamma-33P]-ATP by scintillation counting method relative to control.
Sequence of Serine/threonine-protein kinase Nek6 (Homo sapiens) (Q9HC98 whole entry): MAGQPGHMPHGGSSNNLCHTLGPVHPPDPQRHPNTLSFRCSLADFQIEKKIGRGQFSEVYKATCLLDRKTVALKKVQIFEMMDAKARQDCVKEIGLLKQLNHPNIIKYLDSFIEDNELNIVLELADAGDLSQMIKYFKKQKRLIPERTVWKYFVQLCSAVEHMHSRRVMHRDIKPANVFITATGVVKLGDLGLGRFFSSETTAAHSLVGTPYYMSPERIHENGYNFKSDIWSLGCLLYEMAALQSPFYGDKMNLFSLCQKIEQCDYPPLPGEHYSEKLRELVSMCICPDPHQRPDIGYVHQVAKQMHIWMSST
A short description of data set [23]: MRT (0 to t) in Sprague-Dawley rat at 10 mg/kg, iv by HPLC-MS analysis. To be noted: in vivo. Format: ADME, organism-based.
Data set [24] relates to HeLa. Kind of data set: Induction of cell cycle arrest in human HeLa cells assessed as accumulation in G2/M phase at 40 to 80 nM incubated for 36 hrs by propidium iodide staining based flow cytometry. The class given is functional. Put shortly:
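Cells were treated with graded concentrations for 36 h, then fixed overnight in 70% ice-cold ethanol at 4°C and resuspended in PBS. Staining used 50 µg/ml PI plus 5 µg/ml RNase at 37°C for 30 min. DNA content was analysed by FACS to give G0/G1, S and G2/M fractions.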
(Flow cytometry measures light scatter and fluorescence of single cells or particles in a stream.)

SMILES strings stand for the structures. Activity calls are given as the source filed them. The rule behind the calls is not given here.

Sequence of Proto-oncogene tyrosine-protein kinase receptor Ret (Homo sapiens), P07949 [V804M] (P07949 whole entry V804M, the tested form may be a part): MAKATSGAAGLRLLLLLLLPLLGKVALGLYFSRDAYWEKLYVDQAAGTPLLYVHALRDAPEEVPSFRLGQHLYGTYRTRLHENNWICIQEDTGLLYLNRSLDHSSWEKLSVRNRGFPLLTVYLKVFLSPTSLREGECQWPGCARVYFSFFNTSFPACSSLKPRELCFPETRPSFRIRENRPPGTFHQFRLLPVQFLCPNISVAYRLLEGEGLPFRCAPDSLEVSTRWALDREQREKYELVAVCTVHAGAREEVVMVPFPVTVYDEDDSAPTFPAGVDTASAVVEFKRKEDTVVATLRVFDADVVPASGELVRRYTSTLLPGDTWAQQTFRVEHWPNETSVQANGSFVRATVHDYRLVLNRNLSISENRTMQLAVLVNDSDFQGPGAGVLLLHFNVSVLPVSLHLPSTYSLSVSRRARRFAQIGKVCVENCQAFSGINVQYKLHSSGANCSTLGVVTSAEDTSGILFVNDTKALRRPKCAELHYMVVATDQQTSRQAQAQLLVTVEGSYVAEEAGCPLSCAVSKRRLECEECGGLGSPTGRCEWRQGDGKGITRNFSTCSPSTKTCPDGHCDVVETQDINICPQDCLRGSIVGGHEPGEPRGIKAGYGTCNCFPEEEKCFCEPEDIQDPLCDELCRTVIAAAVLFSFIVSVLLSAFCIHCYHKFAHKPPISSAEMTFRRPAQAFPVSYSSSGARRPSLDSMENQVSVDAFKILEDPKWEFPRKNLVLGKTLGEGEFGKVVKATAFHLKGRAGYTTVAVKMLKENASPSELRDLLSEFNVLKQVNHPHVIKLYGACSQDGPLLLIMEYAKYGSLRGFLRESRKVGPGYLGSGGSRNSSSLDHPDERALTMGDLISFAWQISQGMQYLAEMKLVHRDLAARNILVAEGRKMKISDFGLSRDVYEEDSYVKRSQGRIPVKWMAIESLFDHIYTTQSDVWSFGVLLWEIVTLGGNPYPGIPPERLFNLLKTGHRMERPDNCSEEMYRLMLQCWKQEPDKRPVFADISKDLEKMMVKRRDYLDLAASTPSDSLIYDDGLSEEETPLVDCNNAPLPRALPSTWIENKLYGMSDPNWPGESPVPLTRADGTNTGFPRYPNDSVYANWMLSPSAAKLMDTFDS
Sequence of Vascular endothelial growth factor receptor 2 (P35968 whole entry): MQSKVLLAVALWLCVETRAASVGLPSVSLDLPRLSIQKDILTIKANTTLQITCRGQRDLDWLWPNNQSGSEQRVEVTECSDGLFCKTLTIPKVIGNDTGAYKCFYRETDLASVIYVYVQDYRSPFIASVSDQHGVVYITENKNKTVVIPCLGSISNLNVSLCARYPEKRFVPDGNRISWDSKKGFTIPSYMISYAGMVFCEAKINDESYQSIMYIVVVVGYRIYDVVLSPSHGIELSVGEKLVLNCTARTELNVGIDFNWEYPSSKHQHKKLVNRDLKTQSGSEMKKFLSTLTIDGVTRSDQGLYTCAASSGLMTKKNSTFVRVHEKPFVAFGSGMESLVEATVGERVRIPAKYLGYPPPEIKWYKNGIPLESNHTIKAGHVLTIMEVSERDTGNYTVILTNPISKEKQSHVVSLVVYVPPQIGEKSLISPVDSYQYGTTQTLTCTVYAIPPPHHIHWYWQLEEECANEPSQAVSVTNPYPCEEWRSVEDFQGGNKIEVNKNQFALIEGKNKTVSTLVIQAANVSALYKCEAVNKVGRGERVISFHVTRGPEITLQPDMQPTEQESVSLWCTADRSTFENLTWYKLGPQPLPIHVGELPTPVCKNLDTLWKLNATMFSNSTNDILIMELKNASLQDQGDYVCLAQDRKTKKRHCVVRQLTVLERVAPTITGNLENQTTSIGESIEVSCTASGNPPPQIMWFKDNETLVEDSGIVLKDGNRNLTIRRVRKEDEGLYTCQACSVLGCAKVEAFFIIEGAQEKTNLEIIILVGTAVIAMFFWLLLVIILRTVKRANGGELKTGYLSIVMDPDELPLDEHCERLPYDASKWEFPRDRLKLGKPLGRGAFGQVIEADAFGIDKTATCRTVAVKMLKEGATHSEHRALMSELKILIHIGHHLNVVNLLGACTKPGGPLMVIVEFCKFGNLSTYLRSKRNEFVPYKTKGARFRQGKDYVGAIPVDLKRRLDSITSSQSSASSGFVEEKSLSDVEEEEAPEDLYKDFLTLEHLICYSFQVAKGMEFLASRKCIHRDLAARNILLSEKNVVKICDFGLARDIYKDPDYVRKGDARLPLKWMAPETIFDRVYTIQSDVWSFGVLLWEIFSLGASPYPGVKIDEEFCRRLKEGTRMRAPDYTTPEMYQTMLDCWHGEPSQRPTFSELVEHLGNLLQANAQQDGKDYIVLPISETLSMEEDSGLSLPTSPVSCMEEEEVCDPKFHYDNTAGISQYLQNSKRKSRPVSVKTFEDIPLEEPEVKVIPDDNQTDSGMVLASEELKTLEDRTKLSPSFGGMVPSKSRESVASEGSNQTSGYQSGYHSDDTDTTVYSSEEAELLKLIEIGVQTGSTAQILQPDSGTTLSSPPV
Sequence of RAC-beta serine/threonine-protein kinase (Homo sapiens) (P31751 whole entry): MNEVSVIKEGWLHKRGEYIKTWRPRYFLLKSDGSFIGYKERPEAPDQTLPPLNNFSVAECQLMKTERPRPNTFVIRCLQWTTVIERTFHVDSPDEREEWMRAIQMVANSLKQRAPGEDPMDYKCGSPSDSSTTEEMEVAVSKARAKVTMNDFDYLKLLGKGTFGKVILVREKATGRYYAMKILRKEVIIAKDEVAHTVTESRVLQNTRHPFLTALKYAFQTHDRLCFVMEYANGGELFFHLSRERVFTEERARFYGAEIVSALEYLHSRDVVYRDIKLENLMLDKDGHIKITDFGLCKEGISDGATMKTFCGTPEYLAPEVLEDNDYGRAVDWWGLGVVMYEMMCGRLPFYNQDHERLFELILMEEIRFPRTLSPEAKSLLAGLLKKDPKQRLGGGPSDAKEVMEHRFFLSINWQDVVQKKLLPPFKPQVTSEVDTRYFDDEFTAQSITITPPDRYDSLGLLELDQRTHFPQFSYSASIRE

The term inhibition denotes the drop in the measured response relative to a control, in per cent. Regarding `COc1cc2nccc(Oc3ccc(NC(=O)C4(C(=O)Nc5ccc(F)cc5)CC4)cc3)c2cc1OC` [CABOZANTINIB], the inhibition entry in [1], in data set [2], in data set [3] and in data set [4] was “Active” each time.
By MRT last is commonly meant a mean duration of stay, worked out from the concentration-time curve. Turning to `Cc1ccc(NC(=O)C2(C(=O)Nc3ccc(Nc4ncc(F)c(-c5cc(F)c6nc(C)n(C(C)C)c6c5)n4)cc3)CC2)cc1`, in data set [5], the inhibition result is “Active”. Moreover, the inhibition in data set [6] came out at 0%; in data set [7], 0%; in data set [9], 0%; in data set [10], 3%; in data set [11], 0%; in [12], 2%. Besides, the inhibition in data set [13] is 7%; in data set [14], 14%; in data set [17], 45%; in data set [18], -2%; in data set [20], 27%; in [21], 15%. Moreover, the inhibition in data set [22] amounted to 2%. Besides, the Activity result in data set [8], in data set [15], in data set [16] and in data set [19] was “Non-Toxic” throughout. This molecule also displayed an MRT last in data set [23] of 2 h. In addition, the outcome in [24] was Active.
